What was measured:
Rattus norvegicus = species: Rattus norvegicus; assay: Evaluated for the maximum stimulation of adenylate cyclase in rat striatal tissue with respect to the maximum stimulation caused by dopamine; assay type: functional, Striatum
[1] = target: D(2) dopamine receptor (Rattus norvegicus) (UniProt P61169); assay: Affinity towards Dopamine receptor D2 was evaluated in rat striatal membrane using [3H]spiperone as radioligand; assay type: cell membranes; details: Striatum
[2] = target: D(1A) dopamine receptor (Rattus norvegicus) (UniProt P18901); assay: Affinity towards Dopamine receptor D1 was evaluated in rat striatal membrane using [3H]SCH-23,390 as radioligand; assay type: cell membranes; details: Striatum
Summary of the method: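 Male Sprague-Dawley rats, 200–400 g; striatum dissected from coronal slices, used fresh or held at -70 °C. Membranes homogenized and twice centrifuged at 27000g in ice-cold 50 mM HEPES, 4.0 mM MgCl2, pH 7.4, final ca. 2.0 mg wet weight/mL. Incubation with [3H]SCH23390 at 37 °C for 15 min; bound radioactivity by liquid scintillation; protein by Lowry.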

D(1A) dopamine receptor = D(1A) dopamine receptor (Rattus norvegicus, UniProt P18901); assay: Effective concentration was determined for the adenylate cyclase activity in rat striatal tissue as a measure of Dopamine receptor D1 functional activity; assay type: tissue-based, Striatum
D(1A) dopamine receptor, sequence (P18901 whole entry): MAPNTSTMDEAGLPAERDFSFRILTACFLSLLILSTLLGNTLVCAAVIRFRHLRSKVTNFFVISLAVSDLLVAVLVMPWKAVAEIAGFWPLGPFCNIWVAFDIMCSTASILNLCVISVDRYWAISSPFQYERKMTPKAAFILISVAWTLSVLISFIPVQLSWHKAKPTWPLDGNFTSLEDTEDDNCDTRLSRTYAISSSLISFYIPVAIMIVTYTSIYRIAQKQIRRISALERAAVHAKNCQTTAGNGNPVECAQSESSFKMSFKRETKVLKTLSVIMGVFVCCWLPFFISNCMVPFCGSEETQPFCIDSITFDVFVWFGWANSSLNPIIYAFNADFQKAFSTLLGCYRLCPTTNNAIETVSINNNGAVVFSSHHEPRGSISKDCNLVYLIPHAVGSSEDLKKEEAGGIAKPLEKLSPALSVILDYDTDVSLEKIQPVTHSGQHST

D(2) dopamine receptor (Rattus norvegicus), sequence (P61169 whole entry): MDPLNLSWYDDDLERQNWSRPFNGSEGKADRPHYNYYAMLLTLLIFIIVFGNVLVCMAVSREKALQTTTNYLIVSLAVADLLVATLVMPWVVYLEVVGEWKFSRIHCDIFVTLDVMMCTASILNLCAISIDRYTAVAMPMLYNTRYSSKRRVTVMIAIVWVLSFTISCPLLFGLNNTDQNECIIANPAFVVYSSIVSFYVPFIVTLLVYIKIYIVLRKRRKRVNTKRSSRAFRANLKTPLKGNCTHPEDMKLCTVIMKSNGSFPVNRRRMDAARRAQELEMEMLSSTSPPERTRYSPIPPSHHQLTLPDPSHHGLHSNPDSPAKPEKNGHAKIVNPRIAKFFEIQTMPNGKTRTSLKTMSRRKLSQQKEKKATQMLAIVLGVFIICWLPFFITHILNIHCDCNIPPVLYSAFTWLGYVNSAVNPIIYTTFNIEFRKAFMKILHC
D(1A) dopamine receptor (Rattus norvegicus), sequence (P18901 whole entry): as the sequence (P18901 whole entry) above

| SMILES | Stimulation (Rattus norvegicus) [%] | K0.5 [1] [nM] | K0.5 [2] [nM] | EC50 (D(1A) dopamine receptor) [µM] |
| --- | --- | --- | --- | --- |
| C=CCN1Cc2ccccc2[C@@H]2c3cc(O)c(O)cc3CC[C@H]21 | 32 | 182 | 328 | > 10 |
| NCCc1ccc(O)c(O)c1 [DOPAMINE] | 100 | – | 267 | – |
| CCCN1CCC[C@@H]2Cc3n[nH]cc3C[C@H]21 | – | 49 | > 10000 | – |
| C=CCN1CCc2c(cc(O)c(O)c2Cl)[C@@H](c2ccccc2)C1 | 94 | 73 | 4 | – |
| CN1Cc2ccccc2[C@@H]2c3ccc(O)c(O)c3CC[C@H]21 | 22 | 61 | 477 | > 10 |
| Oc1cc2c(cc1O)[C@@H]1c3ccccc3CN[C@@H]1CC2 (relative stereo) | 17 | > 1000 | > 1000 | – |
| CCCN1Cc2ccccc2[C@@H]2c3cc(O)c(O)cc3CC[C@H]21 | 36 | 27 | 326 | > 10 |
| NC[C@@H]1O[C@H](C23CC4CC(CC(C4)C2)C3)Cc2c1ccc(O)c2O | 92 | – | – | – |
| CN1CCc2cc(Cl)c(O)cc2[C@@H](c2ccccc2)C1 | – | 600 | – | – |
| Oc1cc2c(cc1O)CC(NCc1ccccc1)CC2 (configuration not stated) | 25 | 335 | > 1000 | > 10 |
| Oc1ccc2c(c1O)CCC(NCc1ccccc1)C2 (configuration not stated) | 38 | > 1000 | > 1000 | > 1 |
| Oc1cc2c(cc1O)[C@H]1c3ccccc3CN[C@@H]1CC2 [DIHYDREXIDINE] | 120 | 43.8 | 2.3 | – |
| Oc1ccc([C@@H]2CNCc3sccc32)cc1O | 120 | 142 | 61 | 0.7 |
| NC[C@@H]1O[C@H](c2ccccc2)Cc2c1ccc(O)c2O | 96 | 41 | 0.9 | – |

Reference: ChEMBL document CHEMBL1129293 (J Med Chem, 1996)
